The values below come from ChEMBL document CHEMBL1136075, “Synthesis of the novel liqustrazine derivatives and Their protective effect on injured vascular endothelial cell damaged by hydrogen peroxide” (2003).

Each structure is given as a SMILES string. Activity calls are given as the source filed them. No cut-off for these calls is given here.

The subject of one assay is HUVEC. Put plainly: Maximum stimulation of proliferation rate of human umbilical vascular endothelial cells (HUVECs) by the compound at a concentration of 0.6 mM. It counts as functional. In short, it runs like this:
(§1)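 Cultured human umbilical vein endothelial cells (normal, uninjured) exposed to compound over 0.1–1.5 mmol L⁻¹; viability by MTT, absorbance at 570 nm. Proliferation rate P(%) = (A − A0)/A0, with A0 the vehicle-treated control wells. The maximum P over the concentrations tested is reported. Mean ± SEM, n=6 wells.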
On to `Cc1nc(C)c(CO)nc1C`, for which the Pmax turned out to be 28.03%.

As for `Cc1nc(C)c(C)nc1C` [LIGUSTRAZINE], the Pmax turned out to be 20.66%.

In turn, `Cc1nc(C)c(COC(=O)c2ccco2)nc1C` displayed a Pmax of 69.39%.

With `Cc1nc(C)c(COC(=O)c2ccccc2Cl)nc1C`, the Pmax worked out at 32.1%.

Compound `Cc1nc(C)c(COC(=O)/C=C/c2ccccc2)nc1C` returned a Pmax of 77.32%.

Consider `Cc1nc(C)c(COC(=O)c2ccccc2)nc1C`, for which the Pmax is given as 37%.

The test system of a further assay is HUVEC. Nature of the assay: Maximum stimulation of proliferation rate of human umbilical vascular endothelial cells (HUVECs) by the compound at a concentration of 1.5 mM. It counts as functional. In short, it runs like this:
as §1
In the case of `Cc1nc(C)c(COC(=O)c2ccccc2I)nc1C`, the Pmax is on record as 61.36%.

Another assay relates to HUVEC. Nature of the assay: Maximum stimulation of proliferation rate of human umbilical vascular endothelial cells (HUVECs) by the compound at a concentration of 0.1 mM. It is filed as functional. In short, it runs like this:
as §1
For the compound `Cc1nc(C)c(COC(=O)c2cccnc2)nc1C`, the Pmax is listed as 88.57%.

`COc1ccc(/C=C/C(=O)OCc2nc(C)c(C)nc2C)cc1` displayed a Pmax of 75.45%.

The compound `Cc1nc(C)c(COC(=O)Cc2ccccc2)nc1C` gave a Pmax of 76.11%.

Compound `Cc1nc(C)c(COC(=O)c2ccc(Cl)cc2)nc1C` came in with a Pmax of 82.55%.

In turn, `COc1ccc(/C=C/C(=O)OCc2nc(C)c(C)nc2C)c(OC)c1` returned a Pmax of 70.16%.

In turn, `COc1ccc(C(=O)OCc2nc(C)c(C)nc2C)cc1` yielded a Pmax of 66.04%.

On to `COc1cc(/C=C/C(=O)OCc2nc(C)c(C)nc2C)ccc1O`, for which the Pmax stood at 83.87%.

Compound `Cc1nc(C)c(COC(=O)CCc2ccccc2)nc1C` yielded a Pmax of 80.54%.

Consider `COc1ccccc1C(=O)OCc1nc(C)c(C)nc1C`, for which the Pmax is listed as 71.95%.

`COc1ccc(C(=O)OCc2nc(C)c(C)nc2C)cc1OC` showed a Pmax of 52.95%.

The compound `COc1cc(C(=O)OCc2nc(C)c(C)nc2C)cc(OC)c1OC` gave a Pmax of 45.8%.

`Cc1nc(C)c(COC(=O)C(C)(C)Oc2ccc(Cl)cc2)nc1C` gave a Pmax of 87.85%.

`CC(=O)Oc1ccccc1C(=O)OCc1nc(C)c(C)nc1C` returned a Pmax of 70.88%.

In the case of `Cc1nc(C)c(COC(=O)c2cccc(Cl)c2)nc1C`, the Pmax was determined as 59.32%.

For another assay, the system named is HUVEC. Put plainly: Maximum stimulation of proliferation rate of human umbilical vascular endothelial cells (HUVECs) by the compound at a concentration of 0.1-1.5 mM; NA is not active. It is filed as functional, cell-based. The method in brief: as §1
With `Cc1nc(C)c(COC(=O)c2ccc(Br)cc2)nc1C`, the Pmax result was “inactive”.

As to `Cc1nc(C)c(COC(=O)c2ccc(Br)cc2Br)nc1C`, the Pmax entry was “inactive”.
